Assay outcomes as filed in PubChem BioAssay.
SENP8 block-1: inhibitors of human SENP8 protease; 330,000 compounds, 1.2% hits; Q96LD8; inhibition, % at 10 µM; purified SENP8, Z-RLRGG-aminoluciferin cleavage, luminescence; AID 2540; in the data active = inhibition above about 50%
Target sequence (Q96LD8 whole entry, looked up): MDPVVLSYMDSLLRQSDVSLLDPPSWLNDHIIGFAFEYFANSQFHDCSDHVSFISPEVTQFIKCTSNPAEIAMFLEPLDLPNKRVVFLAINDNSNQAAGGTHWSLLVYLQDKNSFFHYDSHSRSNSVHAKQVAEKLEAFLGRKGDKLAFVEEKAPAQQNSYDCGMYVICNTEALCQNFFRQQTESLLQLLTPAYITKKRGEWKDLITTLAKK
SENP8 block-2: blocks human SENP8 cleavage of Nedd8 substrate | Q96LD8 | AID 602440 | inhibition, % at 20 µM | 360,000 compounds, 0.64% hits | recombinant SENP8, Nedd8 substrate fluorescence; in the data active = inhibition mostly above about 40%, no sharp cut-off; inactive = mostly below about 27%
SENP7 block: blocks the human protease SENP7 | Q9BQF6 | recombinant SENP7, Z-RLRGG-aminoluciferin luminescence, 40 min | inhibition, % at 5 µM | 330,000 compounds, 1.5% hits;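 active = inhibition above about 50% at the single test dose, limit read from the data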
SENP1 inh: blocks the human SENP1 SUMO protease catalytic domain | Q9P0U3 | recombinant SENP1 catalytic domain, CyPet-SUMO1-YPet FRET cleavage | inhibition, % at 10 µM | 360,000 compounds, 0.21% hits | AID 624204;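 active = inhibition at least 30% at 10 µM, raw YFP signal under a set limit, fluorescence ratio 0.5 to 1.5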
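material = recombinant human SENP1 catalytic domain, His6-tagged | quantity = 20 pM enzyme | reagent = 25 nM SUMO1 FRET substrate | compound dosing = 10 µM single point, 0.5% DMSO | timing = 50 min enzyme reaction, room temperature, light-protected | detection = FRET, CFP and YFP emission | control set = no-enzyme low, enzyme-DMSO high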
SENP6 inh: blocks the human protease SENP6 | Recombinant SENP6 catalytic domain, aminoluciferin luminescence | inhibition, % at 10 µM | 330,000 compounds, 1.8% hits;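 active = inhibition above about 50% at the single tested dose, limit read from the data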
SENP1 inh conf: confirmation of human SENP1 SUMO protease inhibitors; inhibition, % at 10 µM; recombinant SENP1, CyPet-SUMO1-YPet FRET cleavage; shares compounds with SENP1 inh; AID 651678; 520 compounds, 34% hits; in the data active = inhibition mostly above about 35%, no sharp cut-off; inactive = mostly below about 32%
SENP1 kinetic: SENP1 (human) inhibition, kinetic confirmation; 520 compounds, 26% hits; recombinant SENP1, CyPet-SUMO1-YPet FRET kinetic cleavage; inhibition, % at 10 µM; shares compounds with SENP1 inh; in the data active = inhibition mostly above about 32%, no sharp cut-off; inactive = mostly below about 29%
Large screens that a line does not name were inactive (follow-up assays come after a bar, where shown); ! = a repeat was not active. Rows were chosen to be rich in hits. Some 2.5% of all compounds tested hit in one or more screens of this group.

COc1ccccc1NC(=O)c1ccc2nc(C)sc2c1	none
CCc1nnc(NC(=O)CCN2C(=O)/C(=C/c3cc(OC)c(OC)c(OC)c3)SC2=S)s1	SENP1 inh 48 | SENP1 inh conf 39 | SENP1 kinetic inactive
CC(C)N(C(=O)COC(=O)c1cccnc1Cl)c1ccccc1	none
COc1ccccc1Nc1ccc([N+](=O)[O-])cc1N	SENP1 inh 49 | SENP1 inh conf inactive | SENP1 kinetic inactive
Nc1ccc2oc(=O)c(-c3ccccc3)cc2c1	SENP1 inh 68 | SENP1 inh conf inactive | SENP1 kinetic inactive
COc1ccc(NC(=O)Nc2cc(C)ccn2)cc1	none (no result: SENP8 block-1, SENP7 block, SENP6 inh)
CCNC(=O)C1CCCN1C(=O)C(CCCN=C(N)N)NC(=O)C(CC(C)C)NC(=O)C(Cc1cn(Cc2ccccc2)cn1)NC(=O)C(Cc1ccc(O)cc1)NC(=O)C(CO)NC(=O)C(Cc1c[nH]c2ccccc12)NC(=O)C(Cc1cnc[nH]1)NC(=O)C1CCC(=O)N1 (stereo not given)	none
c1ccc(-c2noc(-c3ccno3)n2)nc1	none
CC(=O)n1c2ccccc2c2c1c1ccccc1n2C	SENP1 inh 75 | SENP1 inh conf inactive | SENP1 kinetic inactive
O=C(Nc1ccc(Cl)cc1)c1ccc2c(c1)S(=O)(=O)c1ccccc1C2=O	SENP1 inh 33 | SENP1 inh conf inactive | SENP1 kinetic inactive
COc1cccc(C(C(=O)NCc2ccccc2)N2CCN(c3cccc(C)c3C)CC2)c1OC (stereo not given)	none (no result: SENP8 block-1, SENP7 block, SENP6 inh)
Nc1ccc(C(=O)N(CCO)CCO)cc1	none
COc1ccc(C(=O)CSc2ccc(-c3ccccc3)nn2)cc1	none
O=C(CN1C(=O)c2ccccc2S1(=O)=O)Nc1ccc([N+](=O)[O-])cc1	none
CCc1cc2c(N=Nc3c(O)[nH]c4ccccc34)ncnc2s1	SENP1 inh 59 | SENP1 inh conf inactive | SENP1 kinetic inactive
NS(=O)(=O)c1ccc(NC(=O)COC(=O)c2ccc(Cl)cc2[N+](=O)[O-])cc1	none
Cc1cc(C)n(NC(=S)NC2CCCC2)c(=O)c1C#N	none
CCCCNC(=S)NNC(=O)c1csc(CC)c1	none
COc1cccc(C2CC(C(F)(F)F)n3nc(C(=O)Nc4c(C)n(C)n(-c5ccccc5)c4=O)cc3N2)c1 (stereo not given)	SENP1 inh 27 | SENP1 inh conf inactive | SENP1 kinetic inactive
O=C(C[n+]1cccc2ccccc21)c1ccc(Cl)cc1	SENP1 inh 43 | SENP1 inh conf inactive | SENP1 kinetic inactive
CC1(C)S[C@@H]2[C@H](NC(=O)[C@H](N)c3ccccc3)C(=O)N2[C@H]1C(=O)OC1OC(=O)c2ccccc21 (stereo not given in full)	none
Cc1ccc(-n2cc(-c3ccc([N+](=O)[O-])cc3)[nH]c2=S)c(C)c1	SENP1 inh 63 | SENP1 inh conf 42 | SENP1 kinetic 33
CN1C[C@H](C(=O)N[C@]2(C)O[C@@]3(O)[C@@H]4CCCN4C(=O)[C@H](Cc4ccccc4)N3C2=O)CC2c3cccc4[nH]cc(c34)C[C@H]21 (stereo not given in full)	SENP1 inh 34! | SENP1 inh conf inactive | SENP1 kinetic inactive
CCOc1ccc(Cn2c3ccc(OC)cc3c3nc4ccccc4nc32)cc1OC	SENP1 inh 42 | SENP1 inh conf 68 | SENP1 kinetic 48
Oc1ccccc1NCC(O)Cn1ccc2ccccc21 (stereo not given)	SENP1 inh 37 | SENP1 inh conf inactive | SENP1 kinetic inactive
